# Lmaj promast = reduces viability of Leishmania major promastigotes; inhibition, % at 10 µM; hit rate 9% among 200,000; resazurin fluorescence viability; AID 1063; in the data active means inhibition above about 50%;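 further: promastigotes grown with compound for 44 hours at 28 °C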
# WT yeast gro inh = growth inhibition of WT yeast, mitochondrial fusion screen; mitochondrial fusion phenotypic screen, WT strain; inhibition, % at 10 µM; hit rate 2.1% among 190,000; in the data active means inhibition above about 58%; tested in S. cerevisiae
# Cl transport mod = KCC2 (human) Cl- transport modulation. AID 1456. Q9H2X9. hit rate 2.2% among 190,000. B-score of Tl+ flux slope (higher = more flux/activation; lower = inhibition) at 10 µM. KCC2 cells, thallium flux FluoZin-2 fluorescence;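 active means thallium flux slope and its plate-corrected score both differing from the plate sample mean at a set confidence after two filtering rounds, in either direction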;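 further: slope of fluorescence scaled to starting intensity during 10 to 20 s after thallium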
# Diaphorase act = diaphorase activation or chemical reduction counter-screen; Diaphorase/resazurin coupled assay, resorufin fluorescence, 16 min; stronger effect = higher value; 1 = vehicle wells, 0 = NADH-free wells; activation factor at 20 µM; hit rate 0.005% among 190,000; AID 1229;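 active means diaphorase activity raised at least twofold by the compound at 20 µM; inactive means activation factor below 2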
#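 Test system: Clostridium kluyveri diaphorase, purified enzyme; input: enzyme 0.07 U/mL final; buffer or medium: 50 mM HEPES pH 7.4 with 4.542 mM MgCl2, 0.005% Tween 20; also added: 0.114 mM NADH and 0.1 mM resazurin, final amounts; schedule: 16 min enzyme reaction, ambient temperature; technique: fluorescence of resorufin, 544 nm excitation, 590 nm emission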
# Diaphorase inh = counter-screen for diaphorase-based assays: diaphorase inhibitors and chemical oxidizers. diaphorase resazurin-to-resorufin fluorescence, NADH, 16 min; bacterial (C. kluyveri) enzyme, not human. inhibition, % at 20 µM. hit rate 0.69% among 190,000. AID 1217;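 active means primary screen inhibition at 20 µM above a set limit, cut at about 50% in these data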;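 further: plate controls were DMSO with full reaction for no effect and wells lacking NADH for full effect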
#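 Detection: fluorescence of resorufin formed from resazurin, Ex 544/Em 590 nm; test system: Clostridium kluyveri diaphorase enzyme; amount: 0.14 U/mL diaphorase, enzyme working solution; times: 16-min room-temperature incubation before reading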
# ROMK primary = modulators of human ROMK potassium channel; hit rate 2% among 130,000; AID 1918; B-score at 10 µM; P48048; Tet-inducible ROMK, thallium flux fluorescence; actives lie on both sides;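 active means signal ratio slope over the read window, or its plate-corrected B-score, at least 3 SD from the plate mean, either direction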;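 further: B-score of the F/F0 ratio slope over 7 to 12 s after thallium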
# Starred values were filed as active, the others as inactive; nt = not tested or not shown. This is a sample that favours compounds with a hit; in the whole collection about 12% have one here.
SMILES,Lmaj promast,WT yeast gro inh,Cl transport mod,Diaphorase act,Diaphorase inh,ROMK primary
Cc1cc(C)cc(C(=O)NC(=S)Nc2ccc3c(c2)OCCO3)c1,19,27,1,0.7,32,nt
CCn1c(Cc2ccccc2)nnc1SCC(=O)NC(C)(C)C,-9,31,0.51,0.9,8,0.0066
O=C(NC(=S)NCCN1CCOCC1)c1ccc(Cl)cc1Cl,95*,1,-0.21,1,1,nt
Cc1noc(C)c1COc1ccc(C(=O)OCC(=O)Nc2cccc(S(=O)(=O)N3CCOCC3)c2)cc1,3,-6,-0.92,0.7,26,-0.13
CCC(=O)OCC(=O)Nc1ccc([N+](=O)[O-])cc1OC,-3,3,0.065,1,3,nt
CCc1ccc(NC(=O)C(C)OC(=O)c2ccc(NS(=O)(=O)c3ccc(C)c([N+](=O)[O-])c3)cc2)cc1 (stereo not drawn),64*,-4,-0.076,0.8,18,1
COCCN1C(=O)c2cc(C(=O)Nc3ccc(C)c(F)c3)ccc2C1Nc1ccc(C)c(F)c1 (stereo not drawn),11,-4,1,1.1,-9,0.83
COc1ccc(N2CCN(C(=O)C(C)(C)Oc3ccc(Cl)cc3)CC2)cc1,98*,43,-1.6,0.8,24,nt
COc1ccccc1C1/C(=C(\O)c2c(C)nc3c(C)cccn23)C(=O)C(=O)N1CCCN(C)C (stereo not drawn),-2,nt,-0.13,nt,nt,-0.16
Cc1[nH]c2ccc(Br)cc2c(=O)c1CN1CCCCC1,8,-2,nt,0.9,8,-0.9
COC(=O)CCC(=O)Nc1sc(Cc2ccccc2)c(C)c1C(N)=O,-9,64*,-0.032,nt,nt,0.2
CC(=O)c1ccc(OCc2cc([N+](=O)[O-])cc3c2OCOC3)cc1,75*,-2,0.34,1,3,0.039
COc1ccc(/C=N/Nc2nc(Nc3ccccc3)nc(N3CCCC3)n2)cc1[N+](=O)[O-],-2,9,0.45,1,-1,-0.69
CCOC(=O)C1=C(C)Nc2ccccc2N=C1N,-2,-4,-0.69,0.9,13,-0.057
Cc1nc(SCC(=O)N2CCC(C(N)=O)CC2)n[nH]1,-4,4,-1.4,0.9,9,nt
CCSc1nnc(N(CCC#N)CCC#N)s1,-1,-3,1.2,0.8,18,-5*
O=C1CN(C(=O)c2ccc(Br)o2)C(c2ccc(F)cc2)c2cc(Cl)ccc2N1 (stereo not drawn),94*,11,1.3,0.8,18,0.11
CC(C)(C)C(=O)Nc1cccc(OC(F)(F)C(F)Cl)c1 (stereo not drawn),17,11,0.038,0.9,9,1.1
CN1C(=O)C(/C(N)=N/NC(=O)c2ccccc2)C2CC1(C)Oc1ccccc12 (stereo not drawn),-10,6,0.88,1.1,-6,0.9
COc1ccc(-c2nnc(CSc3nc4ccccc4c(=O)n3C)o2)cc1OC,18,16,nt,0.8,21,-1.3
Oc1ccccc1-c1nc(NCc2ccco2)c2ccccc2n1,29,5,0.97,0.8,20,0
COc1cccc(C(=O)N/N=C(/c2ccccc2)c2ccccn2)c1,100*,66*,-0.13,1.1,-8,nt
O=C(COC(=O)c1ccc(Cl)c(S(=O)(=O)N2CCc3ccccc3C2)c1)Nc1ncc(Cl)cc1Cl,81*,-2,-0.48,0.9,14,-0.37
CCC(C)NCCCOc1ccc([N+](=O)[O-])cc1 (stereo not drawn),12,-5,1.2,0.9,10,-0.5
S=C(c1ccc2c(c1)OCO2)N1CCOCC1,nt,nt,1.3,nt,nt,nt
SMILES,Lmaj promast,WT yeast gro inh,Cl transport mod,Diaphorase act,Diaphorase inh,ROMK primary
COc1ccccc1CNC(=O)C1(c2ccc(Cl)cc2)CC1,1,11,-2.3,1,3,-1.2
COc1ccccc1N(C)S(=O)(=O)c1ccc(C(=O)OCC(=O)N2CCC2)cc1,83*,-12,-0.26,0.9,10,0.11
Cc1ccccc1NC(=S)N(Cc1ccccc1)Cc1cccnc1,86*,-12,-0.26,0.9,8,-0.64
O=C(O)CN1C(=O)C2C3CC(C2C1=O)C1C(c2ccccc2)c2sc(=O)[nH]c2SC31 (stereo not drawn),-9,-13,0.3,0.9,12,0.42
CCOC(=O)c1ccc(NC(=O)COc2ccccc2CNC2CCCC2)cc1,100*,7,0.48,1.1,-10,-2.4
Brc1ccc(C2Nc3cccc4cccc(c34)N2)o1,18,18,nt,0.1,85*,0.048
CCOC(=O)C1=C(C)C(c2cccc(Oc3ccccc3)c2)NC(=S)N1 (stereo not drawn),11,66*,-1.4,0.8,15,-0.4
COc1cc(N2CCCC2)c(OC)cc1/C=C1/NC(=S)NC1=O,96*,7,-2.7,0.8,15,nt
CSc1ccc(Cl)c(C(=O)NCCOc2ccccc2)c1,-5,11,-2,1,5,-2
CCOc1ccc(S(=O)(=O)NN)cc1,-6,nt,0.69,0.9,8,-0.069
C=CCn1c(COc2cccc(C)c2)nnc1SCC(=O)c1c[nH]c2c(CC)cccc12,-5,5,-0.013,0.9,10,nt
CC1(C)OC(c2ccccc2)=C/C(=C/C=N/NC(=O)c2ccncc2)O1,7,8,-0.73,1.2,-21,1
CCOc1ccc(C(=O)C(CN2CCOCC2)c2ccccc2)cc1 (stereo not drawn),99*,20,0.28,0.9,7,-0.59
COC(=O)CN(c1nc(C)c(Br)c(OC)n1)S(=O)(=O)c1ccc(C)cc1,88*,37,-0.61,0.8,22,-0.72
Cc1cc(S(=O)(=O)N(Cc2ccc3c(c2)OCO3)CC2CCCO2)ccc1-n1cnnn1 (stereo not drawn),2,-15,-2.5,0.8,23,-0.21
O=C(Nc1ccc(NC(=O)c2cccs2)c(Cl)c1)c1ccco1,59*,-4,-0.15,1,3,-1.3
CCn1ccnc1CN1CCc2c([nH]c3ccccc23)C1C(C)(C)C (stereo not drawn),52*,57,nt,0.9,12,nt
CC(C)CC(=O)Nc1cc2nn(-c3ccccc3)nc2cc1Cl,-7,12,-0.95,0.9,8,0.32
COc1ccc(C(CCNC(C)c2ccccc2)c2ccc(F)cc2)cc1 (stereo not drawn),100*,59*,1.9,0.9,10,nt
CCNC(=S)N/N=C1\CCCCc2ccccc21,-3,65,6.6*,0.8,23,nt
NS(=O)(=O)c1ccc(N2N=C(c3ccc(Br)cc3)CC2c2ccc(F)cc2)cc1 (stereo not drawn),95*,92*,1.1,0.7,30,nt
CCOC(=O)c1ccc(-n2c(CN3CCC(O)CC3)nc3ccc([N+](=O)[O-])cc3c2=O)cc1,16,14,1.5,0.9,12,-0.4
CCCCC(=O)NC(=S)Nc1ccccc1N1CCCCC1,9,65*,0.25,0.8,17,-0.1
CCc1cccc(NC(=S)N2CCC(c3ccccc3)C2)c1 (stereo not drawn),6,76*,-1.4,0.9,9,-0.25
Cc1ccc(NC(=O)C2C3CCCC2C3c2ccccc2)c(C)c1 (stereo not drawn),84*,16,-0.79,1,5,nt
CC12CCC(C(=O)Nc3ncc([N+](=O)[O-])s3)(OC1=O)C2(C)C (stereo not drawn),2,-8,nt,1,3,nt
CC(=O)Nc1cccc(NC(=S)Nc2ccc(F)cc2F)c1,1,-23,nt,0.8,22,0.028
COc1ccc2c(Cl)c(C(=O)NN)sc2c1,-4,7,0.97,0.9,9,nt
O=[N+]([O-])c1ccc(N2CCN(S(=O)(=O)c3ccccc3[N+](=O)[O-])CC2)cc1NCc1cccnc1,68*,-10,-0.013,1,4,-0.11

# Screening data as filed in PubChem BioAssay.
